Reference: ChEMBL document CHEMBL1141397, “Pharmacophore-based design of sphingosine 1-phosphate-3 receptor antagonists that include a 3,4-dialkoxybenzophenone scaffold” (J Med Chem, 2007)

How the values were obtained:
Type in all cases: functional, cell-based
[1] = target: T1, Sphingosine 1-phosphate receptor 3 (Homo sapiens, UniProt Q99500); assay: Antagonist activity against human S1P3 receptor assessed as inhibition of S1P-induced intracellular calcium mobilization in CHO-K1 cells
In short: (§1)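 CHO-K1 cells stably transfected with the S1P1, S1P2 or S1P3 receptor, grown in Ham's F12K with G418 (200 µg/mL). Cells plated at 20 000/well in Ham's medium with 1% FBS for 24 h at 37 °C, washed, then held in Ham's medium for a further 24 h. Cells are washed with HBSS containing sulfinpyrazone (0.25 mmol/L) and loaded with Fura-2.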

[2] = target: T2, Sphingosine 1-phosphate receptor 1 (Homo sapiens, UniProt P21453); assay: Activity at human S1P1 receptor assessed as inhibition of S1P-induced intracellular calcium mobilization in CHO-K1 cells at 10 uM; in short: as §1
T2 sequence (P21453 whole entry): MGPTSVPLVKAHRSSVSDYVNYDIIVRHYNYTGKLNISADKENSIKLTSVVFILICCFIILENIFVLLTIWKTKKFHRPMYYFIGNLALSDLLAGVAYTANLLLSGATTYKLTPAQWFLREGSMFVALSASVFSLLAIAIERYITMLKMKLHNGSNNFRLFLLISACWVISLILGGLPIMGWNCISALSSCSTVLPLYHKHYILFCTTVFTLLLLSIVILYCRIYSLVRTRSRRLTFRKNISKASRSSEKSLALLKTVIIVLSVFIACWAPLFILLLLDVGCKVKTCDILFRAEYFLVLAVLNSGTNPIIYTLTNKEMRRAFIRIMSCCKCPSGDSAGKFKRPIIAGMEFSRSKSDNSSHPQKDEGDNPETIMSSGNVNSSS

[3] = target: T1, Sphingosine 1-phosphate receptor 3; assay: Antagonist activity against human S1P3 receptor assessed as inhibition of S1P-induced intracellular calcium mobilization in CHO-K1 cells at 10 uM; in short: as §1
[4] = target: Sphingosine 1-phosphate receptor 2 (Homo sapiens) (UniProt O95136); assay: Antagonist activity against human S1P2 receptor assessed as inhibition of S1P-induced intracellular calcium mobilization in CHO-K1 cells at 10 uM; in short: as §1
Chain of Sphingosine 1-phosphate receptor 2 (Homo sapiens) (O95136 whole entry): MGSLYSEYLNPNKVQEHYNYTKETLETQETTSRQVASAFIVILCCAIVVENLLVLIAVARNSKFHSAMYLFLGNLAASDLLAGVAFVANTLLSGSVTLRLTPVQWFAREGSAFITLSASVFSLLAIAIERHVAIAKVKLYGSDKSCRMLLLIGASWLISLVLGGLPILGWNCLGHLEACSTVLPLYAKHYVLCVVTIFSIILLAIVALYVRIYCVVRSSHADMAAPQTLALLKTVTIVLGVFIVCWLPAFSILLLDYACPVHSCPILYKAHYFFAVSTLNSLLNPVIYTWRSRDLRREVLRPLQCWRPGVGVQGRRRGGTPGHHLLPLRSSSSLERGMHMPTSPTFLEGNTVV

[5] = target: T2, Sphingosine 1-phosphate receptor 1; assay: Antagonist activity against human S1P1 receptor assessed as inhibition of S1P-induced intracellular calcium mobilization in CHO-K1 cells; in short: as §1

T1 sequence (Q99500 whole entry): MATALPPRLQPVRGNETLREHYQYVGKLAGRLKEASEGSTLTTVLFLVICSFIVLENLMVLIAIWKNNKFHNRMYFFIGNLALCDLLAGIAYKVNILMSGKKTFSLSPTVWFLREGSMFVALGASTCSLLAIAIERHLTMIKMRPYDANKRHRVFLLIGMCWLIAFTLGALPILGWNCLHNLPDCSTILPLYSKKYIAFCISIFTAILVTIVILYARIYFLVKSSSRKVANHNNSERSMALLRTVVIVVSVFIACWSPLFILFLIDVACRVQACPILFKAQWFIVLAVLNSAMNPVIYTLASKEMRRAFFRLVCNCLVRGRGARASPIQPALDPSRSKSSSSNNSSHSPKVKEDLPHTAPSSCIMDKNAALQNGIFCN

## COc1ccc(C2N[C@H](C(=O)O)CS2)cc1COc1c(C)cc(Cl)cc1C(C)C (some centres not stated)
[1]
  IC50: > 20 µM

## CCCCCCCCCCCCCCCCOc1ccc(/C(=N/NS(=O)(=O)c2cccc(C(=O)O)c2)c2ccccc2)cc1OC
[2]
  inhibition: 34.8%
[3]
  HI: 34.4%
[4]
  inhibition: -0.1%

## CCCCCCCCOc1ccc(/C(=N/NS(=O)(=O)c2cc(C(=O)O)cc(C(=O)O)c2)c2ccccc2)cc1OC
[2]
  inhibition: 12.7%
[1]
  IC50: 11.4 µM
[4]
  inhibition: -4.6%

## CCCCCCCCCCCCCC1N[C@H](C(=O)O)CS1 (some centres not stated)
[3]
  inhibition: < 10%

## CCCCOc1ccc(/C(=N/NS(=O)(=O)c2cc(C(=O)O)cc(C(=O)O)c2)c2ccccc2)cc1OC
[2]
  inhibition: 24.2%
[3]
  inhibition: 6.7%
[4]
  inhibition: 6.2%

## CCCCCCCCCCCCCCCCCNc1ccc(C(=O)CC(=O)Cc2cc(C(=O)O)ccc2Oc2cc(C(=O)O)cc(C(=O)O)c2)cc1
[1]
  IC50: 4.6 µM

## CCCCCCCCCc1cccc(C2N[C@H](C(=O)O)CS2)c1 (some centres not stated)
[1]
  IC50: > 20 µM

## CCCCCCCc1cccc(C2N[C@H](C(=O)O)CS2)c1 (some centres not stated)
[1]
  IC50: 9.7 µM

## CCCCCCCCCCCCCCCCOc1ccc(S(=O)(=O)O)cc1C(=O)O
[1]
  IC50: 8.75 µM

## CCCCCCCCCCCC1N[C@H](C(=O)O)CS1 (some centres not stated)
[1]
  IC50: 11.6 µM

## CCCCCCCCCCCCCCCCOc1ccc(/C(=N\NS(=O)(=O)c2cccc(C(=O)O)c2)c2ccccc2)cc1OC
[2]
  inhibition: 1%
[3]
  inhibition: 8.3%
[4]
  inhibition: -8.7%

## CCCCCCCc1ccc(C2N[C@H](C(=O)O)CS2)cc1 (some centres not stated)
[1]
  IC50: 13 µM

## CCCCCCCCCCCCCCCCOc1ccc(/C(=N/NS(=O)(=O)c2cc(C(=O)O)cc(C(=O)O)c2)c2ccccc2)cc1
[2]
  inhibition: 17.2%
[1]
  IC50: 9.74 µM
[4]
  inhibition: 20.5%

## CCCCCCCCCCCCCCCCOc1ccc(/C(=N/NS(=O)(=O)c2cc(C(=O)O)cc(C(=O)O)c2)N2CCCCC2)cc1OC
[1]
  IC50: 3.44 µM
[4]
  inhibition: 35.9%
[5]
  IC50: 6.18 µM

## CCCCCCCCCCCCCCCCOc1ccc(/C(=N\NS(=O)(=O)c2cc(C(=O)O)cc(C(=O)O)c2)c2ccccc2)cc1OC
[1]
  IC50: 3.57 µM
[4]
  inhibition: 9.5%
[5]
  IC50: 4.28 µM

## CCCCCCCCOc1ccc(/C(=N\NS(=O)(=O)c2cc(C(=O)O)cc(C(=O)O)c2)c2ccccc2)cc1OC
[2]
  inhibition: 32.9%
[1]
  IC50: 13.2 µM
[4]
  inhibition: 14%

## CCCCCCCCCCCCCCCCCC(=O)Nc1ccc(C(=O)CC(=O)Cc2cc(C(=O)O)ccc2Oc2cc(C(=O)O)cc(C(=O)O)c2)cc1
[1]
  IC50: 3.59 µM

## CCCCCCCCCCC1N[C@H](C(=O)O)CS1 (some centres not stated)
[1]
  IC50: 15.7 µM

## CCCCCCCCCCCCCCCCOc1ccc(/C(=N/NS(=O)(=O)c2cc(C(=O)O)cc(C(=O)O)c2)c2ccccc2)cc1OC
[1]
  IC50: 2.96 µM
[4]
  inhibition: 40.9%
[5]
  IC50: 6.64 µM
